# Bioassay records: PubChem BioAssay, Broad Institute
# ERAP1 HTS inh: inhibitors of human ERAP1 aminopeptidase | inhibition, % at 10.7 µM | Q9NZ08 | recombinant ERAP1, Leu-AMC fluorescence, 60 min | actives 0.15% (n = 340,000) | AID 652197;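 active = mean replicate inhibition of at least 30%, or all replicates individually reaching that 30% level; inactive = mean below 30% and not every replicate reaching it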;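 note: 0% = neutral control wells and 100% = L-leucinethiol positive control wells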
# SIRT5 inh: sirtuin-5 (human) deacylase inhibition; Q9NXA8; Purified SirT5, succinyl-peptide AMC, trypsin-coupled fluorescence; inhibition, % at 15 µM; actives 1.1% (n = 330,000); in the data active = inhibition above about 15%; inconclusive = no clear call, values can overlap the other calls
# Target sequence (Q9NXA8 whole entry, looked up): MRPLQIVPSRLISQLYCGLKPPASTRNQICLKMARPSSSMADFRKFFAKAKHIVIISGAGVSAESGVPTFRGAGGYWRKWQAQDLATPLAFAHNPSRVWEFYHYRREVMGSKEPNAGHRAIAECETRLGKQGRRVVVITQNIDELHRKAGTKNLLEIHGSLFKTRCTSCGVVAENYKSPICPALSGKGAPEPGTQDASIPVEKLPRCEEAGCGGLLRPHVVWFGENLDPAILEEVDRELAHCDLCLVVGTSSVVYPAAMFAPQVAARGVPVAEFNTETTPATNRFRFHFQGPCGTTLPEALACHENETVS
# Ecoli rRNA inh: inhibits bacterial ribosomal RNA function over humanized ribosomes | E. coli WT GFP vs humanized-ribosome RFP mutants, fluorescence, 24 h; active compounds read low; DMSO median 0, no signal -100 | GFP signal change (wild-type ribosome), % (concentration not given with the values) | actives 1.6% (n = 350,000) | AID 720706;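 active = significant combined selectivity score with lowered wild-type GFP, culture density cut under 30%, mutant RFP and density less affected; inactive = any of these conditions unmet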
# E-selectin induc: E-selectin induction on HUVECs; AID 686992; activation, % at 7.58 µM; actives 0.37% (n = 260,000); P16581; HUVEC E-selectin immunofluorescence imaging; normalized: neutral wells 0, TNF-alpha wells 100;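 active = mean E-selectin-positive cell signal at least 10% of the positive control, reached in at least 60% of replicates, without over 20% cell loss; inconclusive = no rule given, readout overlaps actives, possibly toxicity-flagged; inactive = the rest, including those meeting only one limit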
#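 System: HUVEC / Compound: single concentration / Signal: immunofluorescence imaging / Read-out: percent E-selectin-positive cells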
# S100A4 inh HTS: inhibitors of human S100A4 binding to myosin IIA peptide | inhibition, % at 10.7 µM | S100A4/TAMRA-MyoIIA peptide fluorescence polarization | actives 0.14% (n = 360,000) | AID 652163;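 active = mean inhibition of at least 70% across replicates, with every replicate also reaching that level; inconclusive = mean inhibition reaches 70% but some replicates fall short; inactive = mean inhibition below 70%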
# Target sequence (P26447 whole entry, looked up): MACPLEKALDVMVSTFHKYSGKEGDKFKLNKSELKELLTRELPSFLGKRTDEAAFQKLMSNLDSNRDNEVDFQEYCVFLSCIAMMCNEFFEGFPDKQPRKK
#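 Compound dosing: one dose per compound; test system: human S100A4 monomer with TAMRA-labelled myosin IIA peptide; probe or stimulus: TAMRA-labelled myosin IIA heavy-chain peptide probe, 5 nM; medium: HEPES buffer with Ca2+, pH 7.2; schedule: 5 min incubation before reading; benchmarks: neutral control DMSO, positive control TFP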
# MLL AF4-AF9 inh: MLL-AF4/AF9 protein interaction inhibition | inhibition, % at 10 µM | P42568 | AlphaScreen, biotin-AF4 peptide binding to FLAG-AF9 | AID 651704 | actives 0.47% (n = 350,000);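 active = every replicate reaching a set inhibition limit, whatever the replicate mean, cut at about 25% in these data; inconclusive = mean inhibition reaches that limit but some replicates miss it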;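 note: 0% = plate neutral control median and 100% = total signal loss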
# An asterisk follows results filed as active; ? = inconclusive; . = no result shown. Most compounds without a hit are left out; they make up all but 3.4% or so of the library.
SMILES,ERAP1 HTS inh,SIRT5 inh,Ecoli rRNA inh,E-selectin induc,S100A4 inh HTS,MLL AF4-AF9 inh
Oc1c(Cl)cc(Cl)cc1/C=N/NC(=S)NC1CC2C=CC1C2 (centres undefined),-9,0,-31*,.,1,2
COc1ccccc1NC(=O)c1ccc(C(=O)c2ccccc2)o1,-2,7,-32*,2,-2,-1
O=C(C[C@H]1C[C@@H]2c3cc(NS(=O)(=O)c4ccc(F)cc4)ccc3O[C@@H]2[C@@H](CO)O1)NCc1ccc(-c2ccccc2)cc1,3,17*,-6,0,11,1
CCOC(=O)c1ccccc1NC(=O)c1cccc2c1C(=O)N(C1CCN(C(=O)OCC)CC1)C2,1,-3,2,.,1,-6
O=C(CCCC(=O)c1ccc(O)cc1)c1ccc(O)cc1,.,.,-19,0,-3,1
CS(=O)(=O)Nc1ccc2c(c1)[C@@H]1C[C@H](CC(=O)N3CCOCC3)O[C@@H](CO)[C@@H]1O2,2,4,3,1,-18,-13
CCCNC(=O)C[C@@H]1CC[C@@H]2[C@H](COc3ccc(NC(=O)NCC)cc3C(=O)N2C)O1,0,1,1,0,0,-2
C[C@H](CO)N1C[C@H](C)[C@@H](CN(C)S(=O)(=O)c2cn(C)cn2)Oc2ccc(N(C)C)cc2C1=O,0,-1,2,33*,0,-3
CN1c2ccc(-c3ccccc3F)cc2[C@@H]2[C@@H](CCN2S(=O)(=O)c2ccccc2)[C@H]1CO,-1,6,-5,0,-2,-4
COc1ccc(-c2cc(C(=O)N3CCN(c4cccc(C)c4C)CC3)c3ccccc3n2)cc1OC,4,21*,12,.,2,.
CCOC(=O)N1CCN(CCC(=O)Nc2ccc(Br)c(C)c2)CC1,-1,-4,-23*,0,0,2
Cc1noc(C)c1NC(=O)N(C)C[C@@H]1Oc2cc(C#CCC3CCCC3)ccc2S(=O)(=O)N([C@H](C)CO)C[C@H]1C,0,12,-1,1,-1,?
C[C@H]1CN([C@@H](C)CO)C(=O)Cc2cc(NS(=O)(=O)c3ccc(F)cc3)ccc2O[C@@H]1CN(C)C(=O)NC1CCCCC1,0,-7,-3,0,3,-2
CO[C@H]1CN(C)C(=O)c2ccc(NC(=O)NC(C)C)cc2OC[C@@H](C)N(Cc2ccccc2)C[C@H]1C,-1,11,0,0,-12,-2
COc1cccc(CC(=O)Nc2nc(-c3cc(OC)ccc3OC)cs2)c1,-1,-2,-24*,3,0,-2
Cc1ccc(SCC(=O)Nc2ccc(S(=O)(=O)Nc3nccs3)cc2)cc1,-2,-6,-37*,.,-6,-37
C[C@@H]1CCCCO[C@@H](CN(C)S(=O)(=O)c2cn(C)cn2)[C@H](C)CN([C@@H](C)CO)C(=O)c2cc(NC(=O)c3ccccc3)ccc2O1,-2,-1,0,1,-5,-2
COc1ccc(NC(=O)c2ccc(NC(=O)c3ccncc3)cc2)cc1,-2,-4,-1,0,-10,31*
O=C(OC1CCOC1=O)c1cc(Cl)ccc1[N+](=O)[O-] (centres undefined),2,98*,4,0,2,0
COCC(=O)N1CC2(C1)CN(C(=O)c1ccccn1)[C@H](CO)c1c2c2ccc(OC)cc2n1C,.,.,4,.,.,.
COc1cc2nc(Nc3ccc(F)cc3)nc(N)c2cc1OC,-5,0,-16*,0,-2,13
CCC(=O)N1CC(=O)N2[C@H](CO)[C@@H](c3ccc(-c4ccncc4)cc3)[C@H]2C1,.,6,1,1,7,3
CCOC(=O)N1CCN(S(=O)(=O)c2ccc(C)c(C(=O)NC3CCCCC3)c2)CC1,3,3,11,1,127*,-2
